Results collected from several papers.
Target: Serine/threonine-protein kinase Nek6 (NEK6, Homo sapiens, UniProt Q9HC98)
Observed: enzyme activity
Action: inhibitor

Compound | test | conditions | remaining activity [%]
CCN(CC)CCNC(=O)c1c(C)[nH]c(/C=C2\C(=O)Nc3ccc(F)cc32)c1C |  | 1 µM | 103
CCCOc1ccc(OC)c(F)c1C(=O)c1ccc(C(=O)N[C@@H]2CNC[C@H]2NC(=O)c2ccc3[nH]ncc3c2)cc1 |  | 10 µM | 96
CCN(CC)c1ccc(C2=NNC(=O)CC2C)cc1[N+](=O)[O-] (stereo not drawn) |  | 10 µM | 93
CC(C)(C)c1nc(-c2cccc(NS(=O)(=O)c3c(F)cccc3F)c2F)c(-c2ccnc(N)n2)s1 | radiometric | 1 µM | 99
CC(C)(O)[C@H]1CC[C@H](Nc2ccc3ncc(-c4cccc(C(F)(F)F)c4)n3n2)CC1 |  | 1 µM | 99.7
Oc1cccc(-c2nc(N3CCOCC3)c3oc4ncccc4c3n2)c1 |  | 10 µM | 87
O=C(Nc1cnn(-c2csc(C(=O)NC3COC3)c2)c1)Nc1c(F)cccc1Cl |  | 5 µM | 86.8
Cc1cnc(NC2CCOCC2)nc1-n1cnc(C(=O)NC(CN)c2cc(F)cc(Cl)c2)c1 (stereo not drawn) | radiometric | 1 µM | 55
CC(C)(C)C(=O)c1sc(NC2CCCCC2)nc1N |  | 10 µM | 100
Cc1[nH]c(/C=C2\C(=O)Nc3ccc(F)cc32)c(C)c1C(=O)N[C@H]1CCN(C(=O)N(C)C)C1 |  | 0.1 µM | 131
Cc1sc(C(=O)NC2COC2)cc1-n1cc(NC(=O)Nc2c(F)cccc2Cl)cn1 |  | 10 µM | 92.7
COc1cc(Nc2cnc(C#N)c(O[C@H](C)CN(C)C)n2)ncc1-c1cnn(C)c1 | radiometric | 10 µM | 96
